{
  "source": "ChEMBL document CHEMBL3632461",
  "about": "(J Med Chem, 2015)",
  "key": {"[1]": {"test": "Apparent permeability across RRCK cells", "assay_type": "ADME, cell-based, Canis lupus familiaris, MDCKII-LE", "conditions": "dog, MDCK", "how_it_was_run": "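Passive permeability measured in Ralph−Russ canine kidney (RRCK) cells, a low-transporter line isolated from Madin−Darby canine kidney cells; reported as P_app (10⁻⁶ cm/s).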"}, "[2]": {"test": "Oral bioavailability in Beagle dog at 3 or 5 mg/kg", "assay_type": "ADME, organism-based, Canis lupus familiaris", "conditions": "in vivo", "how_it_was_run": "(§1)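 Male CD-1 mice, Wistar-Han rats, beagle dogs and cynomolgus monkeys, fasted overnight and fed after dosing. Given po at 3 or 5 mg/kg in 0.5% methylcellulose, with an iv reference dose of 1 mg/kg. Bioavailability derived from plasma concentration−time data; mean ± SD (n = 3) or individual values (n = 2).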"}, "[3]": {"test": "Volume of distribution at steady state in Wistar rat at 1 mg/kg, iv and 3 or 5 mg/kg, po", "assay_type": "ADME, organism-based", "conditions": "in vivo, read-out: Vdss", "how_it_was_run": "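Male mice, rats, dogs and cynomolgus monkeys, fasted overnight, fed after dosing. Intravenous dose 1 mg/kg in saline or 12% sulfobutyl ether β-cyclodextrin; oral arm 3 or 5 mg/kg in 0.5% methylcellulose. Steady-state volume derived from plasma concentration−time data; mean ± SD for n = 3, individual values for n = 2.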"}, "[4]": {"test": "Oral bioavailability in Wistar rat at 3 or 5 mg/kg", "assay_type": "ADME, organism-based", "conditions": "in vivo", "how_it_was_run": "as §1"}, "[5]": {"test": "Plasma clearance in Wistar rat at 1 mg/kg, iv and 3 or 5 mg/kg, po", "assay_type": "ADME, organism-based", "how_it_was_run": "(§2)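 Male CD-1 mice (25−35 g), cannulated Wistar-Han rats (250 g), beagle dogs (12 kg) and cynomolgus monkeys (7 kg), fasted overnight and fed 1.0 or 2.0 h after dosing. iv 1 mg/kg in saline or 12% sulfobutyl ether β-cyclodextrin; po 3 or 5 mg/kg in 0.5% methylcellulose. Parameters calculated from plasma concentration−time data; mean ± SD for n = 3, individual values for n = 2.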"}, "[6]": {"molecular_target": "T1, Myeloperoxidase (Homo sapiens) (UniProt P05164)", "T1 sequence (whole entry)": "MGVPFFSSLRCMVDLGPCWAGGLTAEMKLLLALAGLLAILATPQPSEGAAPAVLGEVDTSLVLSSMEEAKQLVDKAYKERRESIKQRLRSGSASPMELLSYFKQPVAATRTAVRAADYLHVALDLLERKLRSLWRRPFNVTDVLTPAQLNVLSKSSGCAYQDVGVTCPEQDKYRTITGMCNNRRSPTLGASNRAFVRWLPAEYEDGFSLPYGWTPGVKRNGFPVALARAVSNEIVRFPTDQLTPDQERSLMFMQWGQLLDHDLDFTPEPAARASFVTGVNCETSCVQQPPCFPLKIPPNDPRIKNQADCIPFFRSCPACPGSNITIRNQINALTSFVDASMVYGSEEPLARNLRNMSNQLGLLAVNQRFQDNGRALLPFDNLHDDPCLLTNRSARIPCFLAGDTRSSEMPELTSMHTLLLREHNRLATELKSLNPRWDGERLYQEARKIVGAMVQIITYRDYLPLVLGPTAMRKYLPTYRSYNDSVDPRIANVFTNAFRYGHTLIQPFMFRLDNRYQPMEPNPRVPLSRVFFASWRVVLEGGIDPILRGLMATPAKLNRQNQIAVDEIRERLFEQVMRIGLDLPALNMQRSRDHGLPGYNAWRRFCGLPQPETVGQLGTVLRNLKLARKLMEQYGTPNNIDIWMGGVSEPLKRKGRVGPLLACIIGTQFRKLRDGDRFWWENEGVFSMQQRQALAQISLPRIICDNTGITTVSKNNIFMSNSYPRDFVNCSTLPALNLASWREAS", "test": "(§3) Inhibition of peroxidase activity of MPO isolated from human polynuclear leukocytes using Amplex Red as substrate assessed as formation of resorufin measured every 20 secs by spectrophotometric analysis"}, "[7]": {"molecular_target": "T2, Myeloperoxidase (Homo sapiens, UniProt P05164)", "T2 sequence (P05164 whole entry)": "T1 sequence (whole entry)", "test": "as §3"}, "[8]": {"test": "Elimination half life in Beagle dog at 1 mg/kg, iv and 3 or 5 mg/kg, po", "assay_type": "ADME, organism-based, Canis lupus familiaris", "conditions": "in vivo, read-out: beta t1/2 (converted)", "how_it_was_run": "as §2"}, "[9]": {"molecular_target": "T3, Thyroid peroxidase (Homo sapiens) (UniProt P07202)", "T3 sequence (whole entry)": "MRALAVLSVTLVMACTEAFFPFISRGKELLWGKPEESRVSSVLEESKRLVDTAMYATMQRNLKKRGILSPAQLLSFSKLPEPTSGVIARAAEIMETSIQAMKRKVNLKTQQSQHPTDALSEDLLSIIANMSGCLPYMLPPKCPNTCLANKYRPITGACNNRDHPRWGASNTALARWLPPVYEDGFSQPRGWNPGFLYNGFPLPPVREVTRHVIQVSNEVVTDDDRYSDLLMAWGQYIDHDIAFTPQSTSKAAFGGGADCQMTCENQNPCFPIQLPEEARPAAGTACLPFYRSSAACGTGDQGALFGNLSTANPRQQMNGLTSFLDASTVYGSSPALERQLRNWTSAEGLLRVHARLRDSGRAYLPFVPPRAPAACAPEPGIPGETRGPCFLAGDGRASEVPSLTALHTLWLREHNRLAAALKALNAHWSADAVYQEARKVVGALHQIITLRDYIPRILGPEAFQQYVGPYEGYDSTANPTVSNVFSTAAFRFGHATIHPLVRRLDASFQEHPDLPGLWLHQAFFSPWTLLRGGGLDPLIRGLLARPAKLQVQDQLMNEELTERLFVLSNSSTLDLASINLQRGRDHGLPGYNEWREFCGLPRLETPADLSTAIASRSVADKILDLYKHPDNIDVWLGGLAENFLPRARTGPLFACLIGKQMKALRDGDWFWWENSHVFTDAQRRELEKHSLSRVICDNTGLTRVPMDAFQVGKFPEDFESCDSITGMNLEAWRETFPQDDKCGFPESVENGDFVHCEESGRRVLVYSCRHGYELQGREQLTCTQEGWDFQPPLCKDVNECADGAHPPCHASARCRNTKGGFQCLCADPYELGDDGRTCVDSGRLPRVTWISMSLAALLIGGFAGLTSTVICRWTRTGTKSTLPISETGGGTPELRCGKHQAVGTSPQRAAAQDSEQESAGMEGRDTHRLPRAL", "test": "Inhibition of TPO (unknown origin) using Amplex Red as substrate assessed as formation of resorufin by measuring ratio of Kinact to Ki measured every 20 secs by spectrophotometric analysis", "how_it_was_run": "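Amplex Red oxidation to resorufin in 50 mM sodium phosphate pH 7.4, 150 mM NaCl, 1 mM DTPA, 2 μM H2O2, 30 μM Amplex Red, 2% DMSO. Reaction started by adding TPO. Background rate measured with bovine catalase added and subtracted. Fluorescence (ex 530/em 580) read every 20 s at room temperature. kinact/KI taken from initial rates over the first 300 s. Geometric mean of at least two experiments.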"}, "[10]": {"test": "Tmax in Wistar rat at 3 or 5 mg/kg, po", "assay_type": "ADME, organism-based", "conditions": "in vivo", "how_it_was_run": "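Male animals (CD-1 mice 25−35 g, cannulated Wistar-Han rats 250 g, beagle dogs 12 kg, cynomolgus monkeys 7 kg), fasted overnight and fed 1.0 or 2.0 h after dosing, water ad libitum. Oral dose 3 or 5 mg/kg in 0.5% methylcellulose. Parameters calculated from plasma concentration−time data; mean ± SD for n = 3, individual values for n = 2.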"}, "[11]": {"test": "Lipophilicity, log D of the compound at pH 7.4 by shake-flask method", "assay_type": "physicochemical", "conditions": "buffer"}},
  "data": [
    {"smiles": "COc1ccc(-c2cc(=O)[nH]c(=S)n2CC(N)=O)c(OC)c1", "values": [
      {"measurement": "Papp", "setting": "[1]", "value": 0.8, "unit": "×10⁻⁶ cm/s"},
      {"measurement": "bioavailability", "setting": "[2]", "value": 31, "unit": "%"},
      {"measurement": "Vd", "setting": "[3]", "value": 1.23, "unit": "L/kg"},
      {"measurement": "bioavailability", "setting": "[4]", "value": 76, "unit": "%"},
      {"measurement": "clearance", "setting": "[5]", "value": 35.1, "unit": "mL/min/kg"},
      {"measurement": "pKinact", "setting": "[6]", "value": 2.41},
      {"measurement": "Ki", "setting": "[7]", "value": 0.372, "unit": "µM"},
      {"measurement": "half-life", "setting": "[8]", "value": 3.4, "unit": "h"},
      {"measurement": "log(ratio)", "setting": "[9]", "value": "< 0.5"},
      {"measurement": "Tmax", "setting": "[10]", "value": 0.5, "unit": "h"},
      {"measurement": "logD", "setting": "[11]", "value": 0.59}
    ]},
    {"smiles": "COc1ccc(-c2cc(=O)[nH]c(=S)n2CCO)c(OC)c1", "values": [
      {"measurement": "Papp", "setting": "[1]", "value": 13, "unit": "×10⁻⁶ cm/s"},
      {"measurement": "bioavailability", "setting": "[2]", "value": 16, "unit": "%"},
      {"measurement": "Vd", "setting": "[3]", "value": 0.82, "unit": "L/kg"},
      {"measurement": "bioavailability", "setting": "[4]", "value": 8, "unit": "%"},
      {"measurement": "clearance", "setting": "[5]", "value": 59.3, "unit": "mL/min/kg"},
      {"measurement": "pKinact", "setting": "[6]", "value": 2.34},
      {"measurement": "Ki", "setting": "[7]", "value": 0.151, "unit": "µM"},
      {"measurement": "half-life", "setting": "[8]", "value": 5.3, "unit": "h"},
      {"measurement": "log(ratio)", "setting": "[9]", "value": "< 0.5"},
      {"measurement": "Tmax", "setting": "[10]", "value": 1.3, "unit": "h"},
      {"measurement": "logD", "setting": "[11]", "value": 1.1}
    ]},
    {"smiles": "COc1ccc(Cl)cc1-c1cc(=O)[nH]c(=S)n1CC(N)=O", "note": "[PF-06282999]", "values": [
      {"measurement": "Papp", "setting": "[1]", "value": 1.6, "unit": "×10⁻⁶ cm/s"},
      {"measurement": "bioavailability", "setting": "[2]", "value": 75, "unit": "%"},
      {"measurement": "Vd", "setting": "[3]", "value": 2.13, "unit": "L/kg"},
      {"measurement": "bioavailability", "setting": "[4]", "value": 86, "unit": "%"},
      {"measurement": "clearance", "setting": "[5]", "value": 41.8, "unit": "mL/min/kg"},
      {"measurement": "pKinact", "setting": "[6]", "value": 2.43},
      {"measurement": "half-life", "setting": "[8]", "value": 2.2, "unit": "h"},
      {"measurement": "Tmax", "setting": "[10]", "value": 0.78, "unit": "h"},
      {"measurement": "logD", "setting": "[11]", "value": 0.81}
    ]},
    {"smiles": "COc1ccc(-c2cc(=O)[nH]c(=S)n2CCN)c(OC)c1", "values": [
      {"measurement": "Papp", "setting": "[1]", "value": 3.5, "unit": "×10⁻⁶ cm/s"},
      {"measurement": "bioavailability", "setting": "[2]", "value": 84, "unit": "%"},
      {"measurement": "Vd", "setting": "[3]", "value": 3.71, "unit": "L/kg"},
      {"measurement": "bioavailability", "setting": "[4]", "value": 91, "unit": "%"},
      {"measurement": "clearance", "setting": "[5]", "value": 70.3, "unit": "mL/min/kg"},
      {"measurement": "pKinact", "setting": "[6]", "value": 2.61},
      {"measurement": "Ki", "setting": "[7]", "value": 0.174, "unit": "µM"},
      {"measurement": "half-life", "setting": "[8]", "value": 5.7, "unit": "h"},
      {"measurement": "log(ratio)", "setting": "[9]", "value": "< 0.5"},
      {"measurement": "Tmax", "setting": "[10]", "value": 0.38, "unit": "h"},
      {"measurement": "logD", "setting": "[11]", "value": -0.17}
    ]},
    {"smiles": "COc1ccc(OC)c(-c2cc(=O)[nH]c(=S)n2CC(N)=O)c1", "values": [
      {"measurement": "Papp", "setting": "[1]", "value": 1.1, "unit": "×10⁻⁶ cm/s"},
      {"measurement": "bioavailability", "setting": "[2]", "value": 100, "unit": "%"},
      {"measurement": "Vd", "setting": "[3]", "value": 0.83, "unit": "L/kg"},
      {"measurement": "bioavailability", "setting": "[4]", "value": 61, "unit": "%"},
      {"measurement": "clearance", "setting": "[5]", "value": 37.6, "unit": "mL/min/kg"},
      {"measurement": "pKinact", "setting": "[6]", "value": 2.38},
      {"measurement": "Ki", "setting": "[7]", "value": 0.347, "unit": "µM"},
      {"measurement": "half-life", "setting": "[8]", "value": 2.8, "unit": "h"},
      {"measurement": "log(ratio)", "setting": "[9]", "value": "< 0.5"},
      {"measurement": "Tmax", "setting": "[10]", "value": 0.67, "unit": "h"},
      {"measurement": "logD", "setting": "[11]", "value": 0.34}
    ]}
  ]
}
